Assay results collected from several papers.
Each line is one published result; the experiments were not run side by side.
Observed: cell growth or viability

SMILES	cell line	test	setting	measurement	result
CCCCn1cnc2ccc(-c3ccc(NC(C)=O)nc3)cc2c1=O	NCI-H1975	CCK-8	72 h	IC50	> 10000 nM
NCCC(=O)Nc1ccccc1/N=c1\cc(-c2ccc3nc(N)oc3c2)oc2ccc(F)cc12	NCI-H1975	CCK-8	1 µM	inhibition	63.7%
CCCCC(=O)Nc1ncc(-c2ccc3ncn(CCC)c(=O)c3c2)cn1	NCI-H1975	CCK-8	72 h	IC50	2870 nM
O=C(Nc1cc(C(F)(F)F)cc(C(F)(F)F)c1)Nc1nc2cc(-c3ccc4ncn(Cc5ccccc5)c(=O)c4c3)ccc2s1	NCI-H1975	MTT	72 h	IC50	> 20000 nM
CCCCCCCCCCCCCCCCCCOc1ccccc1CC(=O)OCC[N+]1(C)CCCCC1	NCI-H322M	SRB	10 µM	inhibition	15.4%
COc1cccc(NC(=O)Nc2nc3cc(-c4ccc5ncn(CC(=O)N6CCOCC6)c(=O)c5c4)ccc3s2)c1	NCI-H1975	MTT	72 h	IC50	> 20000 nM
NCC(=O)Nc1ccccc1/N=c1\cc(-c2ccc3c(c2)OCCO3)oc2cc(F)ccc12	NCI-H1975	CCK-8	1 µM	inhibition	4.41%
CCCCCCCCCCCCCCCCCCOc1ccc(CC(=O)OCC[N+](CC)(CC)CC)cc1	NCI-H322M	SRB	10 µM	inhibition	13.3%
CCCCn1cnc2ccc(-c3ccc(NC(=O)Nc4ccc(F)cc4)nc3)cc2c1=O	NCI-H1975	CCK-8	72 h	IC50	1410 nM
CC(=O)O[C@H]1C(=O)[C@@]2(C)[C@H]([C@H](OC(=O)c3ccccc3)[C@]3(O)C[C@H](OC(=O)[C@H](O)[C@@H](NC(=O)c4ccccc4)c4ccccc4)C(C)=C1C3(C)C)[C@]1(OC(C)=O)CO[C@@H]1C[C@@H]2O	NCI-H1975	MTT	72 h	IC50	72 nM
CCCn1cnc2ccc(-c3ccc(NC(=O)CC)nc3)cc2c1=O	NCI-H1975	CCK-8	72 h	IC50	1080 nM
CCCCCCCCCCCCCCCCCCOc1ccccc1CC(=O)OCC[N+]1(C)CCOCC1	NCI-H322M	SRB	10 µM	inhibition	20.2%
O=C(Nc1cccc(C(F)(F)F)c1)Nc1nc2cc(-c3ccc4ncn(CCN5CCOCC5)c(=O)c4c3)ccc2s1	NCI-H1975	MTT	72 h	IC50	1480 nM
CNCCC(=O)Nc1ccccc1/N=c1\cc(-c2ccc3nc(N)oc3c2)oc2ccccc12	NCI-H1975	CCK-8	1 µM	inhibition	43%
CCCCCCCCCCCCCCCCCCOc1cccc(CC(=O)OCC[N+](C)(C)C)c1	NCI-H322M	SRB	10 µM	inhibition	0.32%
CCCn1cnc2ccc(-c3ccc(N4CCCCC4=O)nc3)cc2c1=O	NCI-H1975	CCK-8	72 h	IC50	> 10000 nM
CCCCCCCCCCCCCCCCCCOc1ccc(CC(=O)OCC[N+]2(C)CCOCC2)cc1	NCI-H322M	SRB	10 µM	inhibition	3.14%

SMILES	cell line	test	setting	measurement	result
O=C(Nc1ccc(F)cc1)Nc1nc2cc(-c3ccc4ncn(CC5CC5)c(=O)c4c3)ccc2s1	NCI-H1975	MTT	72 h	IC50	1130 nM
Cc1nc(NC(=O)N2CCC[C@H]2C(N)=O)sc1-c1ccnc(C(C)(C)C(F)(F)F)c1	KPL4	ATP luminescence	5 days	EC50	1190 nM
O=C(Nc1ccc(-c2ccc3ncn(Cc4ccccc4)c(=O)c3c2)cn1)C1CCC1	NCI-H1975	CCK-8	72 h	IC50	> 10000 nM
Cc1cc(C)cc(NC(=O)Nc2nc3cc(-c4ccc5ncn(Cc6ccccc6)c(=O)c5c4)ccc3s2)c1	NCI-H1975	MTT	72 h	IC50	> 20000 nM
CCCCCCCCCCCCCCCCCCOc1ccccc1CC(=O)OCC[N+](CC)(CC)CC	NCI-H322M	SRB	10 µM	inhibition	29.4%
COc1ccc2/c(=N/c3ccccc3NC(=O)[C@@H](N)CO)cc(-c3ccc4c(c3)OCCO4)oc2c1	NCI-H1975	CCK-8	1 µM	inhibition	1.06%
C[C@H](Nc1ccc2c(c1)OCCn1cc(N3C(=O)OC[C@H]3C(F)F)nc1-2)C(N)=O	KPL4	ATP luminescence	5 days	EC50	73.7 nM
CCCCC(=O)Nc1ccc(-c2ccc3ncn(CCF)c(=O)c3c2)cn1	NCI-H1975	CCK-8	72 h	IC50	190 nM
Oc1cccc(-c2nc(N3CCOCC3)c3oc4ncccc4c3n2)c1	NCI-H1975	CCK-8	1 µM	inhibition	38%
CC(=O)Nc1nc2cc(-c3ccc4ncn(Cc5ccccc5)c(=O)c4c3)ccc2s1	NCI-H1975	MTT	72 h	IC50	> 20000 nM
NCCCC(=O)Nc1ccccc1/N=c1\cc(-c2ccc3c(c2)OCO3)oc2ccccc12	NCI-H1975	CCK-8	1 µM	inhibition	1.32%
CCCCn1cnc2ccc(-c3ccc(NC(=O)Nc4ccccc4)nc3)cc2c1=O	NCI-H1975	CCK-8	72 h	IC50	2460 nM
O=C(Nc1ccccc1/N=c1\cc(-c2ccc3c(c2)OCCO3)oc2cc(F)ccc12)N1CCOCC1	NCI-H1975	CCK-8	1 µM	inhibition	2.35%
O=C(Nc1ccc(Br)cc1)Nc1nc2cc(-c3ccc4ncn(Cc5ccccc5)c(=O)c4c3)ccc2s1	NCI-H1975	MTT	72 h	IC50	> 20000 nM
NCCC(=O)Nc1ccccc1/N=c1\cc(-c2ccc3nc(N)oc3c2)oc2ccc(O)cc12	NCI-H1975	CCK-8	1 µM	inhibition	7.56%
Cc1nc(Nc2ncc(C(=O)Nc3c(C)cccc3Cl)s2)cc(N2CC[C@H](O)C2)n1	KARPAS-422	ATP luminescence	10 µM, 72 h	inhibition	91%
